Series [1] can be described thus: Inhibition of Hepatitis C virus genotype 1b Con1 NS5B Cdelta21 polymerase assessed as incorporation of [33P]-CTP into heteropolymer RNA template after 2 hrs. Further details: species or system Hepacivirus hominis. Conditions: Con1, 2 h. Put shortly:
(§1)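 Each value is the mean of duplicate experiments run on two separate weighings of compound.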

The subject of series [2] is Hepatitis C virus. As to the kind of experiment: Antiviral activity against Hepatitis C virus genotype 1b Con1 infected in human HuH7 cells assessed as inhibition of viral RNA replication after 3 by real time PCR analysis. The series is classed as functional, organism-based, Hepacivirus hominis, Huh-7. In a few lines: as §1
A short description of series [3]: Cytotoxicity against human HuH7 cells after 3 days by MTS assay. Format: cell-based, Huh-7. Put shortly:
as §1

The mark [4] stands for this setting: Hepatitis C virus, Con1, Huh-7, read-out: EC50.

For `CC(C)c1ccc(NC(=O)c2ccnnc2)c(N2CCN(c3cnccn3)CC2)c1`, the IC50 in series [1] is > 20 µM.
Still for that read-out and setting: the result for `Cc1cnc(C(=O)Nc2ccc(C(C)C)cc2N2CCN(c3cnccn3)CC2)cn1` reads > 20 µM; that for `Cc1oncc1C(=O)Nc1ccc(C(C)C)cc1N1CCN(c2cnccn2)CC1`, 13 µM; that for `O=C(Nc1ccc(Br)cc1N1CCN(c2cnccn2)CC1)c1cccnc1`, > 20 µM.
On to `Cc1c(F)ccc(F)c1C(=O)Nc1ccc(C(C)C)cc1N1CCN(c2cnccn2)CC1`, for which the EC50 entry in series [2] (huh-7) was “ND(toxic)”. Also, the IC50 in series [1] was found to be 54 µM. Also, the 50% cytotoxic concentration (CC50) at 72 h in series [3] was 11 µM.
On the same counts, the results for `CC(C)c1ccc(NC(=O)c2cccnc2F)c(N2CCN(c3cnccn3)CC2)c1` are “ND(toxic)”, 2.2 µM and 17 µM.
`CC(C)c1ccc(NC(=O)c2ccnc(NC(=O)C(C)(C)C)c2)c(N2CCN(c3cnccn3)CC2)c1`: in series [1], the IC50 was > 20 µM.
In the case of `Cc1nc(Br)sc1C(=O)Nc1ccc(C(C)C)cc1N1CCN(c2cnccn2)CC1`, the concentration for a half-maximal effect (EC50) in series [2] (setting [4]) is > 10 µM. Moreover, the IC50 in series [1] is 3 µM. For the same compound, the half-maximal cytotoxic concentration (CC50) at 72 h in series [3] was > 10 µM.
Turning to `Cc1c(F)cc(F)cc1C(=O)Nc1ccc(C(C)C)cc1N1CCN(c2cnccn2)CC1`, the EC50 entry in series [2] (huh-7) was “ND(toxic)”. In addition, the IC50 in series [1] is 0.54 µM. In series [3], this compound gave a CC50 at 72 h of 20 µM.
On to `Cc1ncccc1C(=O)Nc1ccc(C(C)C)cc1N1CCN(c2ccncn2)CC1`, for which the EC50 in series [2] (setting [4]) worked out at 1.1 µM. In addition, the IC50 in series [1] stood at 0.1 µM. Moreover, in series [3], the half-maximal cytotoxic concentration (CC50) at 72 h amounted to 20 µM.
With `CC(C)c1ccc(NC(=O)c2cccnc2)c(N2CCN(C(=O)Nc3ccccc3)CC2)c1`, the IC50 in series [1] is > 100 µM.
As to `CC(C)c1ccc(NC(=O)c2cccnc2C(F)(F)F)c(N2CCN(c3cnccn3)CC2)c1`, the EC50 result in series [2] (huh-7) is listed as “ND(toxic)”. In series [1], the IC50 worked out at 2.3 µM. Moreover, the CC50 at 72 h in series [3] was determined as 4.5 µM.
On to `CC(C)c1ccc(NC(=O)c2ccccn2)c(N2CCN(c3cnccn3)CC2)c1`, for which the IC50 in series [1] is > 20 µM.
The same measure, in the same setting: the result for `CC(C)c1ccc(NC(=O)c2ccc(C(F)(F)F)nc2)c(N2CCN(c3cnccn3)CC2)c1` reads > 20 µM.
On to `CC(C)c1ccc(NC(=O)c2cccnc2)c(N2CCN(c3cnccn3)CC2)c1`, for which the EC50 in series [2] (setting [4]) is 20 µM. Besides, the IC50 in series [1] was found to be 3 µM. In series [3], this compound showed a CC50 at 72 h of 54 µM.
For the compound `Cc1occc1C(=O)Nc1ccc(C(C)C)cc1N1CCN(c2cnccn2)CC1`, the concentration for half-maximal inhibition (IC50) in series [1] stood at 15 µM.
Same read-out and setting: to `CC(C)c1ccc(NC(=O)c2cccnc2)c(N2CCN(c3cncc(-c4ccccc4)n3)CC2)c1` belongs 17 µM.
Turning to `CC(C)c1ccc(NC(=O)c2cccc(O)n2)c(N2CCN(c3cnccn3)CC2)c1`, in series [2] (huh-7), the concentration giving a half-maximal response (EC50) entry is “ND(toxic)”. In addition, in series [1], the IC50 was 46 µM. The same compound gave a CC50 at 72 h in series [3] of 17 µM.
On the same counts, the results for `CC(C)c1ccc(NC(=O)c2cccnc2C2CC2)c(N2CCN(c3cnccn3)CC2)c1` are “ND(toxic)”, 2 µM and 21 µM.
For `COc1ncccc1C(=O)Nc1ccc(C(C)C)cc1N1CCN(c2cnccn2)CC1`, the IC50 in series [1] is > 20 µM.
Regarding `Cc1ccnc(N2CCN(c3cc(C(C)C)ccc3NC(=O)c3cccnc3)CC2)n1`, the concentration giving a half-maximal response (EC50) result in series [2] (huh-7) is on record as “ND(toxic)”. Besides, the IC50 in series [1] is 1.5 µM. This compound also showed a CC50 at 72 h in series [3] of 14 µM.
`CC(C)c1ccc(NC(=O)C2CCOC2)c(N2CCN(c3cnccn3)CC2)c1` (centres undefined): the IC50 in series [1] came to 20 µM.
The same measure, in the same setting: to `Cc1n[nH]cc1C(=O)Nc1ccc(C(C)C)cc1N1CCN(c2cnccn2)CC1` belongs > 200 µM.
For `CC(C)c1ccc(NC(=O)c2cccnc2)c(N2CCN(c3ccncn3)CC2)c1`, the EC50 result in series [2] (huh-7) is on record as “ND(toxic)”. In addition, in series [1], the IC50 came out at 0.56 µM. Besides, the CC50 at 72 h in series [3] is 27 µM.
For the compound `CC(C)c1ccc(NC(=O)c2cnc3ccccc3c2)c(N2CCN(c3cnccn3)CC2)c1`, in series [2] (setting [4]), the concentration giving a half-maximal response (EC50) is 1.8 µM. Further, the half-inhibitory concentration (IC50) in series [1] was found to be 6.7 µM. Further, in series [3], the half-maximal cytotoxic concentration (CC50) at 72 h stood at 6 µM.
With `C=C(C)c1ncccc1C(=O)Nc1ccc(C(C)C)cc1N1CCN(c2cnccn2)CC1`, the IC50 in series [1] was > 200 µM.
For `CC(C)c1ccc(NC(=O)c2cccnc2)c(N2CCN(C(=O)CN(C)C)CC2)c1`, the IC50 in series [1] is > 200 µM.
`CC(C)c1ccc(NC(=O)c2cccnc2N)c(N2CCN(c3cnccn3)CC2)c1`: the EC50 entry in series [2] (huh-7) is “ND(toxic)”. Moreover, in series [1], the IC50 came out at 1 µM. For the same compound, the CC50 at 72 h in series [3] turned out to be 30 µM.
In the case of `CC(C)c1ccc(NC(=O)c2cccnc2O)c(N2CCN(c3cnccn3)CC2)c1`, the half-inhibitory concentration (IC50) in series [1] was > 200 µM.
The same measure, in the same setting: the result for `Cc1nocc1C(=O)Nc1ccc(C(C)C)cc1N1CCN(c2cnccn2)CC1` reads > 200 µM.
Regarding `CC(C)c1ccc(NC(=O)c2cccnc2)c(N2CCN(c3ncccn3)CC2)c1`, the EC50 result in series [2] (huh-7) is on record as “ND(toxic)”. For the same compound, in series [1], the IC50 came out at 2.3 µM. In addition, the CC50 at 72 h in series [3] stood at 37 µM.
Consider `CC(C)c1ccc(NC(=O)C2CCCNC2)c(N2CCN(c3cnccn3)CC2)c1` (centres undefined), for which the IC50 in series [1] was > 200 µM.
Regarding `CC(C)c1ccc(NC(=O)c2cnccc2C(F)(F)F)c(N2CCN(c3cnccn3)CC2)c1`, in series [1], the IC50 was > 20 µM.
For the compound `O=C(Nc1ccc(C2CC2)cc1N1CCN(c2cnccn2)CC1)c1cccnc1`, the 50% inhibitory concentration (IC50) in series [1] amounted to 12 µM.
`Cc1cncc(C(=O)Nc2ccc(C(C)C)cc2N2CCN(c3cnccn3)CC2)c1`: the EC50 entry in series [2] (huh-7) is recorded as “ND(toxic)”. Also, the half-maximal inhibitory concentration (IC50) in series [1] amounted to 2.3 µM. In series [3], this compound returned a half-maximal cytotoxic concentration (CC50) at 72 h of 13 µM.
As for `Cc1nc(N(C)C)sc1C(=O)Nc1ccc(C(C)C)cc1N1CCN(c2cnccn2)CC1`, in series [2] (setting [4]), the EC50 came to 6.9 µM. Also, the IC50 in series [1] came out at 10 µM. For the same compound, the half-maximal cytotoxic concentration (CC50) at 72 h in series [3] is > 10 µM.
Take `CC(C)c1ccc(NC(=O)c2cnc3[nH]ccc3c2)c(N2CCN(c3cnccn3)CC2)c1`: in series [1], the 50% inhibitory concentration (IC50) is > 20 µM.
As for `CSCc1nccc(N2CCN(c3cc(C(C)C)ccc3NC(=O)c3cccnc3C)CC2)n1`, the EC50 in series [2] (setting [4]) turned out to be 2.2 µM. In addition, the IC50 in series [1] stood at 0.027 µM. This compound had a CC50 at 72 h in series [3] of 19 µM.
On to `CCOC(=O)c1ccc(NC(=O)c2cccnc2)c(N2CCN(c3cnccn3)CC2)c1`, for which the half-inhibitory concentration (IC50) in series [1] was > 5 µM.
Take `Cc1nccc(N2CCN(c3cc(C(C)C)ccc3NC(=O)c3cccnc3)CC2)n1`: the half-maximal effective concentration (EC50) result in series [2] (huh-7) was “ND(toxic)”. Also, the IC50 in series [1] turned out to be 0.16 µM. The compound further had a CC50 at 72 h in series [3] of 25 µM.
For `Cc1c(F)cc(C(=O)Nc2ccc(C(C)C)cc2N2CCN(c3cnccn3)CC2)cc1F`, the EC50 in series [2] (setting [4]) is > 50 µM. Besides, the half-inhibitory concentration (IC50) in series [1] amounted to 5.6 µM. In addition, the CC50 at 72 h in series [3] was > 50 µM.
In the case of `CC(C)c1ccc(NC(=O)c2cccnc2)c(N2CCN(c3nsc(Cl)n3)CC2)c1`, the EC50 in series [2] (setting [4]) was > 10 µM. In addition, the IC50 in series [1] is 5 µM. Besides, the CC50 at 72 h in series [3] is > 10 µM.
As to `CC(C)c1ccc(NC(=O)c2cccnc2)c(N2CCN(S(C)(=O)=O)CC2)c1`, the half-maximal inhibitory concentration (IC50) in series [1] was > 200 µM.
Same read-out and setting: the result for `CC(C)c1ccc(NC(=O)c2cncnc2)c(N2CCN(c3cnccn3)CC2)c1` reads > 20 µM; that for `Cc1cnc(N2CCN(c3cc(C(C)C)ccc3NC(=O)c3cccnc3)CC2)s1`, 15 µM.
On to `CNCC(=O)N1CCN(c2cc(C(C)C)ccc2NC(=O)c2cccnc2)CC1`, for which, in series [1], the half-maximal inhibitory concentration (IC50) is > 200 µM.
As to `Cc1ncoc1C(=O)Nc1ccc(C(C)C)cc1N1CCN(c2cnccn2)CC1`, the IC50 in series [1] stood at 14 µM.
As to `CC(C)c1ccc(NC(=O)C2CCOCC2)c(N2CCN(c3cnccn3)CC2)c1`, the half-maximal inhibitory concentration (IC50) in series [1] is > 20 µM.
Same read-out and setting: the result for `CC(C)c1ccc(NC(=O)c2cccnc2)c(N2CCN(C(=O)OC(C)(C)C)CC2)c1` reads > 200 µM.

Source of the values: ChEMBL document CHEMBL2010780, “Pyridine Carboxamides: Potent Palm Site Inhibitors of HCV NS5B Polymerase” (ACS Med Chem Lett, 2010).
